PMC2862791 (Journal of controlled release : official journal of the …, 2010)

Columns and labels:
[1] = tested on: 3T3-L1 cells; assay: Cell cytotoxicity; assay type: cell-based; conditions: MTT, 24 h
Procedure, shortened: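 3T3-L1 cells were differentiated under hypoxia (100 μM CoCl2 in differentiation medium, refreshed every 2 days) and treated for 24 h at 37 °C with the test compound, at 1.5 μg/μl ASO equivalent. MTT (5 mg/ml in complete DMEM) was then added for 5 h. Formazan was dissolved in DMSO and absorbance read. Viability (%) = OD(sample)/OD(control) × 100.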

[2] = tested on: 3T3-L1 cells; assay: Cellular uptake and intracellular localization by confocal microscopy; assay type: cell-based; conditions: 6-FAM-tagged ASO, 24 h; for cellular uptake, control group: non-differentiated control (Con) cells
Procedure, shortened: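 Control or normoxic-differentiated 3T3-L1 cells were detached at day 4 after induction and re-seeded on chambered coverglass at 70% confluency. After about 20 h, cells were given 6-FAM (3′)-labelled ASO conjugate, or equivalent ASO or ionic complex, for 24 h without serum deprivation. After a PBS wash, live cells were imaged by laser-scanning confocal microscopy (water immersion ×60, 37 °C, 5% CO2).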

Substance | cell viability under hypoxia compared to that of control ([1]; differentiation under hypoxia, 1.5 μg/μl ASO) | concentration showing significant cell toxicity ([1]; non-differentiated control 3T3-L1 cells, AS-L containing 0-10 μg/μl of ASO) [µg/µL] | cellular uptake, differentiation group under normoxia ([2]; differentiation under normoxia (D)) | cellular uptake, control group [2]
ASO: PS modified antisense-HIF1α-oligonucleotide, 5’-ACAACGCGGGCACCGATTCGCCATG-3’ (antisense ACAACGCGGGCACCGATTCGCCATG; all phosphorothioate, sugars by position and methylation of C not given here) | statistically indistinguishable | ≥ 2 | unable to internalize into cells | unable to internalize into cells
MMO: PS modified mismatch-HIF1α-oligonucleotide, 5’-GTGATCCCCTGCTCTTGCCGT-3’ (GTGATCCCCTGCTCTTGCCGT; all phosphorothioate, sugars by position and methylation of C not given here) [reference compound] |  |  |  | unable to internalize into cells
